Measurements pooled from the literature.
pIC50: −log10 of the molar value.

CCCCn1cnc2ccc(-c3ccc4sc(NC(=O)Nc5ccc(F)cc5)nc4c3)cc2c1=O
pIC50 (NCI-H1975; cell growth or viability, MTT; 72 h): 6.16

NCCCCC(=O)Nc1ccccc1/N=c1\cc(-c2ccc3c(c2)OCO3)oc2ccccc12
inhibition (NCI-H1975; cell growth or viability, CCK-8; 1 µM): -2.12%

Cc1ccc(C(=O)Nc2ccc(-c3ccc4ncn(Cc5ccccc5)c(=O)c4c3)cn2)cc1
pIC50 (NCI-H1975; cell growth or viability, CCK-8; 72 h): < 5.00

COc1ccc2/c(=N/c3ccccc3NC(=O)[C@@H](N)C(C)(C)C)cc(-c3ccc4c(c3)OCCO4)oc2c1
inhibition (NCI-H1975; cell growth or viability, CCK-8; 1 µM): 4.59%

O=C(Nc1nc2cc(-c3ccc4ncn(Cc5ccccc5)c(=O)c4c3)ccc2s1)c1ccccc1
pIC50 (NCI-H1975; cell growth or viability, MTT; 72 h): < 4.70

C[C@@H]1[C@H](O)[C@@H](C)/C=C/C=C/C=C/C=C/C=C/C=C/C=C/[C@H](O[C@@H]2O[C@H](C)[C@@H](O)[C@H](N)[C@@H]2O)C[C@@H]2O[C@](O)(C[C@@H](O)C[C@@H](O)[C@H](O)CC[C@@H](O)C[C@@H](O)CC(=O)O[C@H]1C)C[C@H](O)[C@H]2C(=O)O
pIC50 (Leishmania amazonensis; parasite growth, MTT; promastigote): 6.55

CC(C)NC(=O)Nc1nc2cc(-c3ccc4ncn(Cc5ccccc5)c(=O)c4c3)ccc2s1
pIC50 (NCI-H1975; cell growth or viability, MTT; 72 h): 5.26

Nc1nc2c(ncn2COCCO)c(=O)[nH]1
pIC50 (Human alphaherpesvirus 2; viral replication, inhibitor, qPCR; Vero): 6.66

CCCCC(=O)Nc1ccc(-c2ccc3ncn(CCC(C)C)c(=O)c3c2)cn1
pIC50 (NCI-H1975; cell growth or viability, CCK-8; 72 h): 6.27

NCCC(=O)Nc1ccccc1/N=c1\cc(-c2ccc3oc(N)nc3c2)oc2ccccc12
inhibition (NCI-H1975; cell growth or viability, CCK-8; 1 µM): 24.3%

CCNC(=O)Nc1nc2cc(-c3ccc4ncn(Cc5ccccc5)c(=O)c4c3)ccc2s1
pIC50 (NCI-H1975; cell growth or viability, MTT; 72 h): 5.00

CCCn1cnc2ccc(-c3ccc(NC(=O)CC(C)CC)nc3)cc2c1=O (stereo not drawn)
pIC50 (NCI-H1975; cell growth or viability, CCK-8; 72 h): 5.87

c1ccc(Oc2ccc(Nc3c4c(nc5ccccc35)CCC4)cc2)cc1
pIC50 (Leishmania amazonensis; parasite growth, MTT; promastigote): 5.96

COCCC(=O)Nc1ccccc1/N=c1\cc(-c2ccc3c(c2)OCO3)oc2ccccc12
inhibition (NCI-H1975; cell growth or viability, CCK-8; 1 µM): 3.84%

O=C(Nc1ccc(-c2ccc3ncn(Cc4ccccc4)c(=O)c3c2)cn1)C1CCCC1
pIC50 (NCI-H1975; cell growth or viability, CCK-8; 72 h): < 5.00
